Laboratory results reported in ChEMBL document CHEMBL2062481 (J Med Chem, 2012).

Key:
[1] = AUC (0 to 24 hrs) in C3H/HeN mouse plasma at 5 mg/kg, iv administered as single dose; assay type: ADME, organism-based; design: time < 24 hr, dose 5 mg/kg, route intravenous
Procedure, shortened: (§1)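 Female C3H/HeN mice (19–25 g) received a single tail-vein iv dose in 100 μL PBS. Blood and urine (10 μL) were sampled at 6 and 30 min and at 1, 2, 4, 6 and 8 h. Samples were methanol-precipitated, centrifuged and quantified by LC-MS. n = 4.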

[2] = 1-octanol-phosphate buffer distribution coefficient, log D of the compound at 1 uM after 2 hrs by shake flask method at pH 7.4; assay type: physicochemical
Procedure, shortened: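 Phosphate buffer (0.1 M, pH 7.4) and 1-octanol were mutually pre-saturated. Analyte at 1 μM in buffer was overlaid with octanol at two volume ratios chosen by lipophilicity class, three wells per ratio. Plates were shaken 2 h at 25 °C and centrifuged, and the aqueous phase was quantified by LC-MS. Results were accepted if the two ratio means agreed within 0.1 unit.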

[3] = AUC (0 to 24 hrs) in C3H/HeN mouse urine at 0.05 mg/kg, iv administered as single dose; assay type: ADME, organism-based; design: time < 24 hr, dose 0.05 mg/kg, route intravenous; procedure, shortened: as §1
[4] = AUC (0 to 24 hrs) in C3H/HeN mouse plasma at 0.05 mg/kg, iv administered as single dose; assay type: ADME, organism-based; design: time < 24 hr, dose 0.05 mg/kg, route intravenous; procedure, shortened: as §1
[5] = AUC (0 to 24 hrs) in C3H/HeN mouse urine at 25 mg/kg, iv administered as single dose; assay type: ADME, organism-based; design: time < 24 hr, dose 25 mg/kg, route intravenous; procedure, shortened: as §1
[6] = AUC (0 to 24 hrs) in C3H/HeN mouse plasma at 25 mg/kg, iv administered as single dose; assay type: ADME, organism-based; design: time < 24 hr, dose 25 mg/kg, route intravenous; procedure, shortened: as §1
[7] = AUC (0 to 24 hrs) in C3H/HeN mouse plasma at 1 mg/kg, iv administered as single dose; assay type: ADME, organism-based; design: time < 24 hr, dose 1 mg/kg, route intravenous; procedure, shortened: as §1
[8] = AUC (0 to 24 hrs) in C3H/HeN mouse urine at 1 mg/kg, iv administered as single dose; assay type: ADME, organism-based; design: time < 24 hr, dose 1 mg/kg, route intravenous; procedure, shortened: as §1

Structure (SMILES)	logD at 2 h, 1 µM [2]	also measured
O=[N+]([O-])c1ccc2c(c1)CCN2c1ccc(O[C@H]2O[C@H](CO)[C@@H](O)[C@H](O)[C@@H]2O)c(Cl)c1	1.9	AUC(0-t) at 24 h [3]: 33400 ng·h/mL; AUC(0-t) at 24 h [4]: 3500 ng·h/mL
OC[C@H]1O[C@H](Oc2ccc(N3CCc4ccccc43)cc2Cl)[C@@H](O)[C@@H](O)[C@@H]1O	2.8	
OC[C@H]1O[C@H](Oc2ccc(-c3cnc4[nH]ccc4c3)cc2Cl)[C@@H](O)[C@@H](O)[C@@H]1O	3.2	
OC[C@H]1O[C@H](Oc2ccc(-n3ccc4ccccc43)cc2F)[C@@H](O)[C@@H](O)[C@@H]1O	2.4	
OC[C@H]1O[C@H](Oc2ccc(N3CCc4ccccc43)cc2)[C@@H](O)[C@@H](O)[C@@H]1O	2.3	
O=[N+]([O-])c1ccc2c(ccn2-c2ccc(O[C@H]3O[C@H](CO)[C@@H](O)[C@H](O)[C@@H]3O)c(F)c2)c1	1.9	
O=[N+]([O-])c1ccc2c(c1)CCN2c1ccc(O[C@H]2O[C@H](CO)[C@@H](O)[C@H](O)[C@@H]2O)cc1	1.9	AUC(0-t) at 24 h [7]: 2200 ng·h/mL; AUC(0-t) at 24 h [8]: 586000 ng·h/mL
N#Cc1cnc2c(ccn2-c2ccc(O[C@H]3O[C@H](CO)[C@@H](O)[C@H](O)[C@@H]3O)c(Cl)c2)c1	1.6	
Cn1cnc2cc(-c3ccc(O[C@H]4O[C@H](CO)[C@@H](O)[C@H](O)[C@@H]4O)c(Cl)c3)cnc21	1.3	
O=C(O)c1ccc(-c2ccc(O[C@H]3O[C@H](CO)[C@@H](O)[C@H](O)[C@@H]3O)c(Cl)c2)cc1	-0.8	
OC[C@H]1O[C@H](Oc2ccc(-n3ccc4c(OCc5ccccc5)cccc43)cc2Cl)[C@@H](O)[C@@H](O)[C@@H]1O	2.7	

Continued, in another order:

logD at 2 h, 1 µM [2]	Structure (SMILES)	also measured
1.8	O=[N+]([O-])c1ccc2c(ccn2-c2ccc(O[C@H]3O[C@H](CO)[C@@H](O)[C@H](O)[C@@H]3O)c(Cl)c2)c1	AUC(0-t) at 24 h [1]: 2300 ng·h/mL
2.8	COC(=O)c1ccc2c(ccn2-c2ccc(O[C@H]3O[C@H](CO)[C@@H](O)[C@H](O)[C@@H]3O)c(Cl)c2)c1	
1.8	CS(=O)(=O)Nc1ccc2c(ccn2-c2ccc(O[C@H]3O[C@H](CO)[C@@H](O)[C@H](O)[C@@H]3O)c(Cl)c2)c1	
3.4	OC[C@H]1O[C@H](Oc2ccc(-n3ccc4cc(Cl)cnc43)cc2Cl)[C@@H](O)[C@@H](O)[C@@H]1O	
1.8	OC[C@H]1O[C@H](Oc2ccc(-n3ccc4ccccc43)cc2Cl)[C@@H](O)[C@@H](O)[C@@H]1O	AUC(0-t) at 24 h [5]: 19300 ng·h/mL; AUC(0-t) at 24 h [6]: 8200 ng·h/mL
1.1	O=C(O)c1ccc2c(ccn2-c2ccc(O[C@H]3O[C@H](CO)[C@@H](O)[C@H](O)[C@@H]3O)c(Cl)c2)c1	
3	COc1ccc2c(ccn2-c2ccc(O[C@H]3O[C@H](CO)[C@@H](O)[C@H](O)[C@@H]3O)c(Cl)c2)c1	
